Measured values from ChEMBL document CHEMBL1152212, “Docking study, synthesis, and in vitro evaluation of fluoro-MADAM derivatives as SERT ligands for PET imaging” (Bioorg Med Chem, 2008).

Experiments:
[1] = biological target: Sodium-dependent noradrenaline transporter (Homo sapiens, UniProt P23975); test: Displacement of [3H]nisoxetine from human cloned NET expressed in HEK293 cells; type: cell-based
[2] = biological target: T1, Sodium-dependent serotonin transporter (Rattus norvegicus, UniProt P31652); test: Displacement of [3H]MADAM from SERT in rat brain cortex membrane; type: cell membranes
T1 sequence (P31652 whole entry): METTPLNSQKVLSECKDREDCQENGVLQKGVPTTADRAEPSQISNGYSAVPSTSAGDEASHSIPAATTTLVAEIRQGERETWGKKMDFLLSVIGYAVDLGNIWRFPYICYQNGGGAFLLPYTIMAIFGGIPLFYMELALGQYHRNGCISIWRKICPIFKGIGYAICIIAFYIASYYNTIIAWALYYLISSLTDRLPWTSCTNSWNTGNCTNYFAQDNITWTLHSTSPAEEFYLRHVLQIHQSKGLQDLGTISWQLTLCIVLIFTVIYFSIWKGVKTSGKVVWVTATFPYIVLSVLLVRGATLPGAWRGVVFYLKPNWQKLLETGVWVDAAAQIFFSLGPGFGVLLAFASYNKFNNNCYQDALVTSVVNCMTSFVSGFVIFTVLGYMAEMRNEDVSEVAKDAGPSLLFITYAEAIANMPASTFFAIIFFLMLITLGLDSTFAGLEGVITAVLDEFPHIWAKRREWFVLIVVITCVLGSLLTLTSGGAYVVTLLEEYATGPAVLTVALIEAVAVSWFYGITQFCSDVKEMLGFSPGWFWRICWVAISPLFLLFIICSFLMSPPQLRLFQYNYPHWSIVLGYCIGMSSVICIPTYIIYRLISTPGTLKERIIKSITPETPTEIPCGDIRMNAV
Outline: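 Paroxetine defined nonspecific binding. Bound radioactivity was collected by GF/B filtration with an ice-cold wash and beta-counted. IC50 was read graphically and Ki derived by Cheng-Prusoff. Samples run in duplicate; values are the mean of four determinations.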

[3] = biological target: Sodium-dependent dopamine transporter (Homo sapiens, UniProt Q01959); test: Displacement of [3H]GBR-12935 from human cloned DAT expressed in HEK293 cells; type: cell-based
Chain of Sodium-dependent dopamine transporter (Q01959 whole entry): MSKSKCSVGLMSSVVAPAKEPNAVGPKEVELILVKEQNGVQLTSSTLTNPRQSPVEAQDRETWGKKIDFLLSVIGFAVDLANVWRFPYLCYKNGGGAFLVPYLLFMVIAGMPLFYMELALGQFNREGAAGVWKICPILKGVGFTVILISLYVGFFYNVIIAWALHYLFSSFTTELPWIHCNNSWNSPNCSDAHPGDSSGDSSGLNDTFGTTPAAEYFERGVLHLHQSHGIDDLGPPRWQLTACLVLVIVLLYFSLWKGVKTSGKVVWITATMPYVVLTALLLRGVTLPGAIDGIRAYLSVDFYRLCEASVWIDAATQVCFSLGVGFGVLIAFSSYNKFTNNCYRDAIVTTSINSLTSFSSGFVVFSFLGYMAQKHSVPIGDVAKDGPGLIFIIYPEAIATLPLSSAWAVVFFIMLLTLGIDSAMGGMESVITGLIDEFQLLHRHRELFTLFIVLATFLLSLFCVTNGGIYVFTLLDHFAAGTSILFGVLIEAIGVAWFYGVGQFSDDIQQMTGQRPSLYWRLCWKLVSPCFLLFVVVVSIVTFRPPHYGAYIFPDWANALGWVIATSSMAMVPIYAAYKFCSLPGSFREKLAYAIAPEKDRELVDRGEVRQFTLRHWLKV

[4] = biological target: T1, Sodium-dependent serotonin transporter; test: Displacement of [125I]IDAM from SERT in rat brain cortex membrane; type: cell membranes
[5] = Partition coefficient, log P at pH 7.4 by reverse-phase HPLC; type: physicochemical; details: octanol/water, read-out: logP
Outline: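 Indirect log P7.4 from retention time (triplicate) on a C-18 column (5 µm, 4.6 × 150 mm) eluted with methanol/0.1 M phosphate buffer pH 7.4 (50/50) at 1 mL/min. Calibrated against seven standards dissolved in mobile phase: quinoline, phenol, benzamide, chlorpromazine, hexachlorobenzene, ADAM and MADAM. Calibration equation: y = 1.438·Ln(retention time) – 0.7301, R² 0.93.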

[6] = Partition coefficient, log P in n-octanol/0.02 M phosphate buffer at pH 7.4; type: physicochemical
[7] = biological target: T1, Sodium-dependent serotonin transporter

Chain of Sodium-dependent noradrenaline transporter (P23975 whole entry): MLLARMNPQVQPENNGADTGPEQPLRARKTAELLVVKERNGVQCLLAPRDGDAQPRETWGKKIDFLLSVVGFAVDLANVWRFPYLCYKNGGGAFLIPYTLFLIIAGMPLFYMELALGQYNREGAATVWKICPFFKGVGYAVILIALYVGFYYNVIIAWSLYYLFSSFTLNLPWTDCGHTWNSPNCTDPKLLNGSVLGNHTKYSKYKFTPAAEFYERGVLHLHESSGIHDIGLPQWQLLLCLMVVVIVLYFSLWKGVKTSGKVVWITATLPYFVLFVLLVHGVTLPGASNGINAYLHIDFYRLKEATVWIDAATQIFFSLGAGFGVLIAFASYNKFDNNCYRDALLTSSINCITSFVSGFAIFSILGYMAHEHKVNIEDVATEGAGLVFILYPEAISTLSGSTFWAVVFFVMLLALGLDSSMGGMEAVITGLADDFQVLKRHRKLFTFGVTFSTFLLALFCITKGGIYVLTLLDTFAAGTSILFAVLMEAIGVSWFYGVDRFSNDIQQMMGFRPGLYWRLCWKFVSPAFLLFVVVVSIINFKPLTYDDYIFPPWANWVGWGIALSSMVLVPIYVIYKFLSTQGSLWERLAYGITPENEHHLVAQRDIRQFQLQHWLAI

Compound | Ki [1] [nM] | Ki [3] [nM] | Ki [4] [nM] | Ki [2] [nM] | also measured
Cc1ccc(Sc2ccccc2CN(C)C)c(NC(=O)c2ccc([N+](=O)[O-])cc2)c1 | > 1000 | > 1000 | – | > 100 | –
CNCc1ccccc1Sc1ccc(C)cc1NC(=O)c1ccc(F)cc1 | > 2500 | > 1000 | – | > 500 | –
Cc1ccc(Sc2ccccc2CN(C)C)c(NCc2ccc(F)cc2)c1 | > 1200 | > 1500 | – | 10.1 | chromatographic logD [5]: 4.7
CNCc1ccccc1Sc1ccc(C)cc1NCc1ccc(F)cc1 | > 1000 | > 2000 | – | > 100 | –
CN(C)Cc1ccccc1Sc1ccc(I)cc1N | – | – | – | – | logD [6]: 2.52
CN(C)Cc1ccccc1Sc1ccc(I)cc1CO | – | – | – | – | Ki [7]: 0.1 nM
CN(C)Cc1ccccc1Sc1ccc(Br)cc1NC(=O)c1ccc(F)cc1 | – | – | 8 | – | –
CN(C)Cc1ccccc1Sc1ccccc1NC(=O)c1ccc(F)cc1 | – | – | 34 | – | –

Now from value to compound, other results behind:

Ki [1] [nM] | Ki [3] [nM] | Ki [4] [nM] | Compound | Ki [2] [nM] | also measured
– | – | 193 | CN(C)Cc1ccccc1Sc1ccc(I)cc1NC(=O)c1ccc(F)cc1 | – | –
– | – | 0.9 | CN(C)Cc1ccccc1Sc1ccc(Cl)cc1NC(=O)c1ccc(F)cc1 | – | –
> 1900 | > 1000 | – | Cc1ccc(Sc2ccccc2CN(C)C)c(NCc2ccc([N+](=O)[O-])cc2)c1 | 60 | –
> 5200 | > 1000 | – | Cc1ccc(Sc2ccccc2CN(C)C)c(NC(=O)c2ccc(F)cc2)c1 | 14.3 | chromatographic logD [5]: 2.99
325 | > 1000 | – | Cc1ccc(Sc2ccccc2CN(C)C)c(N)c1 | – | logD [6]: 2.46
